Bioassay records from PubChem.
NPY Y2 blocker: NPY-Y2 (human) receptor antagonism | P49146 | NPY-Y2 expressing cells, antagonist mode | inhibition, % at 2.7 µM | 140,000 compounds, 0.99% hits; in the data active means inhibition above about 17%;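 further: 0% = vehicle with agonist challenge and 100% = reference antagonist with challenge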
NPY2 pot ag: potentiates or activates human NPY-Y2 receptor; AID 1359; activation, % at 3.6 µM; cells expressing NPY-Y2, potentiator/agonist read-out; 220,000 compounds, 0.45% hits; in the data active means activation above about 27%;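 further: cells stimulated with NPY near EC25 plus isoproterenol at EC100; 0% = vehicle plus submaximal agonist and 100% = vehicle plus saturating agonist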
NPY1 pot ag: potentiates or activates human NPY-Y1 receptor; 220,000 compounds, 0.37% hits; AID 1304; P25929; NPY-Y1 expressing cells, potentiator/agonist activation; activation, % at 3.6 µM; in the data active means activation above about 33%, passing the limit was not always enough;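 further: cells stimulated with NPY at EC10 then isoproterenol at EC100; 0% = low agonist plus stimulus and 100% = saturating agonist plus stimulus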
Target sequence (P25929 whole entry, looked up): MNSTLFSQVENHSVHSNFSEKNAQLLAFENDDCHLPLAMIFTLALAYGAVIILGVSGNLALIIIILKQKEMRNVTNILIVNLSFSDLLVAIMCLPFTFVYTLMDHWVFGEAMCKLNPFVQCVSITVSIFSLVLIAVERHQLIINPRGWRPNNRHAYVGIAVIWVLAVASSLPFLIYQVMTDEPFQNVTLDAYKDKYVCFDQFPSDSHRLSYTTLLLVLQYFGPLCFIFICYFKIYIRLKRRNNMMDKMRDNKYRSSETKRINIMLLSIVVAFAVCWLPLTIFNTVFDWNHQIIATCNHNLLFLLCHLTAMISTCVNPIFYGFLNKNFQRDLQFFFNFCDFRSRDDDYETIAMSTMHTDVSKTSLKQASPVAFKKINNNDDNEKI
NPY Y1 blocker: antagonists of human neuropeptide Y receptor Y1 | inhibition, % at 3.6 µM | AID 1040 | HEK293-CNG Y1 cells, membrane potential fluorescence; NPY at EC95, then isoproterenol | 200,000 compounds, 1% hits | P25929;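 active means inhibition above the campaign mean inhibition of all tested compounds plus 3 SD, cut at about 20% in these data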;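 further: 0% = DMSO wells given NPY plus isoproterenol and 100% = isoproterenol alone without NPY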
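Test system: HEK293 cells co-expressing NPY Y1 receptor and cyclic-nucleotide gated channel; Also added: NPY (25 nM), isoproterenol (1 µM), Ro 20-1724 (25 µM); Compound dosing: one concentration, 3.6 µM, in 0.4% DMSO; Timing: dye 3 h, compound 60 min room temperature, stimulation 45 min; Technique: Membrane-potential fluorescent dye readout.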
NPY-Y2 confirm: confirmation of human NPY-Y2 receptor potentiators or agonists; shares compounds with NPY2 pot ag; AID 1539; activation, % at 3.6 µM; cell-based NPY-Y2 potentiator/agonist assay; 450 compounds, 20% hits; in the data active means activation above about 33%
NPY-Y1 counter: potentiates or activates NPY-Y1, counter-screen for NPY-Y2 hits. shares compounds with NPY2 pot ag. Y1 HEK293-CNG cells, membrane potential fluorescence. activation, % at 3.6 µM. 450 compounds, 20% hits. AID 1651; in the data active means activation above about 45%;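 further: cells stimulated with submaximal NPY then isoproterenol with phosphodiesterase inhibitor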
NPY-Y1 ag 2: counter-screen for NPY-Y2 potentiators: agonists of human NPY-Y1; shares compounds with NPY2 pot ag; HEK293 Y1-CNGC, membrane potential fluorescence, agonism; activation, % at 3.6 µM; 450 compounds, 37% hits;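 active means activation above the mean of DMSO-only control wells plus 3 SD, cut at about 18% in these data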;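 further: cells stimulated with 1 µM isoproterenol plus the PDE inhibitor Ro 20-1724; 0% = isoproterenol with DMSO and no NPY and 100% = 40 nM NPY; Y1 agonists lower the membrane potential dye signal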
CNGC inh: blocks CNG channel activity, counter-screen for NPY-Y2 potentiators | shares compounds with NPY2 pot ag | HEK293-CNG parental, isoproterenol cAMP, membrane potential fluorescence | inhibition, % at 3.6 µM | 450 compounds, 32% hits | AID 1703;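 active means inhibition above the control-well mean plus 3 SD of those wells, cut at about 22% in these data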;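 further: 0% = DMSO with isoproterenol and 100% = DMSO without isoproterenol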
NPY-Y2 ag 2: activates human NPY-Y2 receptor in potentiator counter-screen; shares compounds with NPY2 pot ag; HEK293 Y2/CNGC cells, membrane potential fluorescence, agonist mode; activation, % at 3.6 µM; 450 compounds, 56% hits; AID 1710;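 active means activation above the mean of solvent-only control wells plus 3 SD, cut at about 10% in these data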;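 further: cells stimulated by isoproterenol with no NPY added so direct agonism is tested; 0% = DMSO with isoproterenol alone and 100% = NPY at EC100 plus isoproterenol; agonism lowers probe fluorescence through less cAMP and CNG channel opening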
An asterisk follows results filed as active; . = no result shown. An excerpt weighted towards active compounds, which were near 1.8% of everything screened.

SMILES	NPY Y2 blocker	NPY2 pot ag	NPY1 pot ag	NPY Y1 blocker	NPY-Y2 confirm	NPY-Y1 counter	NPY-Y1 ag 2	CNGC inh	NPY-Y2 ag 2
O=C(c1cc(-c2ccccc2O)on1)N1CCc2ccccc2C1	6	-21	-7	3	.	.	.	.	.
Cc1cccc2sc(NC(=O)C3CCN(S(=O)(=O)c4cc([N+](=O)[O-])ccc4Cl)CC3)nc12	-1	40*	28	-5	29	22	24*	18	41*
Nc1nnc(CC(=O)Nc2ccccc2)s1	.	47*	18	.	-5	-6	-8	-2	-11
CC(C)n1c(C(=O)OCC(=O)NCc2ccc3c(c2)OCO3)cc2occc21	14	-6	-23	5	.	.	.	.	.
N#C/C(=C(/O)c1cccc(F)c1)c1nc2ccccc2s1	.	103*	11	.	-2	-14	-15	-9	4
CCN(CC)S(=O)(=O)c1ccc(/C=C/C(=O)OCC(=O)N(C(C)C)C(C)C)cc1	.	47*	-2	-1	-1	9	-8	7	6
c1ccc2c(c1)CCN(C1=Nc3cccc4cccc1c34)C2	.	33*	38	-5	64*	88*	62*	62*	61*
COC(=O)c1cc(OC)c(OC)cc1NC(=O)c1cc(-c2ccccc2)nc2ccccc12	2	-5	-1	3	.	.	.	.	.
Cc1ccc([N+](=O)[O-])cc1N/C=C1\CCc2ccccc2C1=O	5	-2	10	-1	.	.	.	.	.
COc1ccccc1-c1coc2cc(OC(=O)N3CCOCC3)ccc2c1=O	.	5	13	.	.	.	.	.	.
CC(O)c1nc2ccccc2n1CCCCOc1ccccc1 (configuration not stated)	.	2	16	-6	.	.	.	.	.
COC(=O)C1=C(C)NC2=C(C(=O)CCC2)C1c1cccs1 (configuration not stated)	0	-2	13	1	.	.	.	.	.
Cc1ccc(C(=O)N2CC3(C)CN(C(=O)c4ccc(C)cc4)CC(C)(C2)C3=O)cc1	0	30*	14	2	-2	0	0	-3	-6
O=C(/C=C/c1cccc(C(F)(F)F)c1)Nc1cccc(C(F)(F)F)c1	-2	36*	33	-12	19	23	25*	33*	16*
Cc1ccc2nc(N(CCN(C)C)C(=O)/C=C/c3cccs3)sc2c1	5	52*	17	6	91*	107*	89*	86*	97*
CC(C)(C)C(=O)Nc1cccc(-c2cc(-c3c(Cl)cccc3Cl)no2)c1	.	-35	-4	.	.	.	.	.	.
N#C/C(=N/Nc1ccc(OC(F)(F)F)cc1)C(N)=S	.	46*	27	.	13	1	-10	-2	23*
c1csc(Cc2nc(-c3ccc(-n4cccc4)cc3)no2)c1	5	-20	-15	6	.	.	.	.	.
CC1(C)CC(=O)C2=C(C1)N(CC1CCCO1)C(=O)C2(NC(=O)c1cccnc1)C(F)(F)F (configuration not stated)	1	4	-2	-4	.	.	.	.	.
COc1ccccc1NC(C)C(=O)Nc1ccc(C(C)=O)cc1 (configuration not stated)	4	14	16	-7	.	.	.	.	.
COC(=O)CN1C(=S)N(c2ccc(Cl)cc2)C(=O)C1CC(=O)Nc1ccc(F)cc1 (configuration not stated)	-4	30*	32	-8	33	58*	43*	46*	38*
CSc1ccc(CN(C)CC(=O)NC(C)c2ccccc2)cc1 (configuration not stated)	.	-12	-12	12	.	.	.	.	.
CC1CN=C(N(C(=O)Nc2ccccc2)c2ccc(S(=O)(=O)N3CCOCC3)cc2)S1 (configuration not stated)	2	-13	-6	-3	.	.	.	.	.
O=C1CCC(C(=O)N2CCCC(C(=O)c3ccc4c5c(cccc35)CC4)C2)=NN1 (configuration not stated)	.	-2	1	-4	.	.	.	.	.
COc1ccc(Cn2cnc3c(NS(C)(=O)=O)c(C)c(C)cc32)cc1	6	35*	19	2	13	28	13	22	21*
SMILES	NPY Y2 blocker	NPY2 pot ag	NPY1 pot ag	NPY Y1 blocker	NPY-Y2 confirm	NPY-Y1 counter	NPY-Y1 ag 2	CNGC inh	NPY-Y2 ag 2
CC(=O)c1ccc(NC(=O)C2CCCN(C(=O)c3ccc(Cl)cc3)C2)cc1 (configuration not stated)	.	28*	19	-8	32	38	29*	30*	30*
COCCN=c1scc(-c2cc(OC)ccc2OC)n1/N=C/c1c[nH]c2ccccc12	-3	33*	43	-13	33*	49*	46*	37*	36*
O=S(=O)(Nc1cccc2ccccc12)c1cccc2nonc12	.	63*	19	.	-1	6	-3	-3	-2
CCOc1ccc(NC2=NC(C(=O)NCc3ccccc3)CC(=O)N2)cc1 (configuration not stated)	-1	2	12	1	.	.	.	.	.
Cc1nc(OCc2c(C)noc2C)c2ccccc2n1	.	11	12	0	.	.	.	.	.
O=C(C1CCCN1S(=O)(=O)c1ccc(Cl)cc1)N1CCOCC1 (configuration not stated)	2	11	-1	2	.	.	.	.	.
CCCN1Cc2cccc(C(=O)N3CCN(c4ccccc4)CC3)c2C1=O	3	38*	4	2	-5	5	-15	-4	9
O=C1c2cccc3cccc(c23)C(=O)N1CC1CCN(CC(O)COCc2ccc3c(c2)OCO3)CC1 (configuration not stated)	6	50*	7	-4	75*	90*	21*	18	65*
CCOC(=O)c1c(NC(=O)CN(CC)CC)sc2c1CCC2	-1	3	-4	4	.	.	.	.	.
COC(=O)c1[nH]c2ccc(Br)cc2c1NC(=O)CN1CCN(C2CCCCC2)CC1	13	33*	30	6	43*	57*	28*	49*	33*
NS(=O)(=O)c1ccc(N/N=C2/CCCCC2C2CCCCC2)c([N+](=O)[O-])c1 (configuration not stated)	-4	39*	42	2	57*	61*	60*	41*	67*
CNC(=O)C(=O)Nc1nc(C23CC4CC(CC(C4)C2)C3)cs1	.	0	-4	6	.	.	.	.	.
CCCCCCn1c(CN2CCN(C(=O)OCC)CC2)nc2c1c(=O)n(C)c(=O)n2C	4	-1	-16	1	.	.	.	.	.
O=c1[nH]cnc(O)c1C(c1ccc2c(c1)OCO2)c1c(O)nc[nH]c1=O	.	12	4	4	.	.	.	.	.
N#CC(C#N)=C(Nc1ccc(F)cc1)SCc1cccc(F)c1	3	37*	4	8	-4	-37	-25	-17	2
COC(=O)C(=C/C(C)=C/c1cccnc1)C(=O)OC	.	-3	-2	1	.	.	.	.	.
COCCNC(=O)CCCn1c(=O)c2cc(OC)c(OC)cc2n(CC(=O)Nc2ccc(F)cc2)c1=O	.	3	8	-2	.	.	.	.	.
NC(=O)c1c(-c2ccc(Cl)cc2Cl)csc1NC(=O)Cc1ccccc1	7	32*	-56	16	-8	-44	-37	-17	-6
NNC(=O)c1cc(-c2ccc(N)cc2)nc2ccc(Br)cc12	.	11	31	.	.	.	.	.	.
